From ChEMBL document CHEMBL1129478, “Structure-activity relationship studies of novel 4-[2-[bis(4-fluorophenyl)methoxy]ethyl]-1-(3-phenylpropyl)piperidine analogs: synthesis and biological evaluation at the dopamine and serotonin transporter sites” (J Med Chem, 1996) come the findings set out here.

As usually defined, the IC50 is the concentration that inhibits the measured activity by half. Read a high IC50 as weaker potency.

Experiment [1] deals with Monoamine transporters; serotonin & dopamine (Rattus norvegicus) (UniProt P31652+P23977). As to the kind of experiment: Selectivity for serotonin and dopamine transporters. In kind it is protein assay.
Chain of Monoamine transporters; serotonin & dopamine (Rattus norvegicus) (P23977 whole entry, looked up): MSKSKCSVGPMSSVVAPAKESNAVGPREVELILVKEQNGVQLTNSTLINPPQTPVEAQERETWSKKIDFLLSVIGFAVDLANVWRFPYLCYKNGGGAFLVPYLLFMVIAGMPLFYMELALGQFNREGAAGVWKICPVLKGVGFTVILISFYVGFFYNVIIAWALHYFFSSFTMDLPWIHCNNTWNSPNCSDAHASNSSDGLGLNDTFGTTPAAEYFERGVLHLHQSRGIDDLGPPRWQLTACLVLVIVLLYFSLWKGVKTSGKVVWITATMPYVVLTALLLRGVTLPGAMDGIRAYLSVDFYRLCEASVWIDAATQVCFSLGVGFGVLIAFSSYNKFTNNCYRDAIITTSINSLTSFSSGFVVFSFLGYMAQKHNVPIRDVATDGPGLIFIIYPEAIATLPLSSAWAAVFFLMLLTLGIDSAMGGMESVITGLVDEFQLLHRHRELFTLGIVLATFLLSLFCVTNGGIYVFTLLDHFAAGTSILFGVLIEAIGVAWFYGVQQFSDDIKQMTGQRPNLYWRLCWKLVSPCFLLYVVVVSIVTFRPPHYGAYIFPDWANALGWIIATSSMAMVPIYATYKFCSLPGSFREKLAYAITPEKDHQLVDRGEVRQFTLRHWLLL
Chain of Monoamine transporters; serotonin & dopamine (Rattus norvegicus) (P31652 whole entry, looked up): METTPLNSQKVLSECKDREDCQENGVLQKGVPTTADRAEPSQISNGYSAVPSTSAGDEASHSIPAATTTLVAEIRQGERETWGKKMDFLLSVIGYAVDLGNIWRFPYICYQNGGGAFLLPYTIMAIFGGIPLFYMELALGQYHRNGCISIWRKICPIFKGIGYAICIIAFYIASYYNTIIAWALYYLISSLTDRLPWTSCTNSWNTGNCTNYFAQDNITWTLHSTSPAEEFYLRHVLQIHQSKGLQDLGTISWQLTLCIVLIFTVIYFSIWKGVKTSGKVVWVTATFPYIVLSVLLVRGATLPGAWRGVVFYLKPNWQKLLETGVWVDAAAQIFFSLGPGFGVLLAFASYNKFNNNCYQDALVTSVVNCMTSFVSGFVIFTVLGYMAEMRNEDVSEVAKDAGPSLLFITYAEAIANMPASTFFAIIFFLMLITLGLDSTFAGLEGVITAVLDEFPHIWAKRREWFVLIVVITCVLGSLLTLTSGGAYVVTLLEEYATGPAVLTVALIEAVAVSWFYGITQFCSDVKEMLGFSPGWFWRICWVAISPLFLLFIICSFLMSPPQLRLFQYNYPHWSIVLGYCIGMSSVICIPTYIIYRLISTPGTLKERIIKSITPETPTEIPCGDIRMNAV
The target in experiment [2] is Sodium-dependent serotonin transporter (Rattus norvegicus, UniProt P31652). Put plainly: Binding affinity at serotonin transporter from rat brain striatal membrane by [3H]citalopram displacement. In kind it is tissue-based. The method in brief:
(§1)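 Rat striatal P2 membranes: tissue homogenised in 0.32 M sucrose, pellet polytronned in ice-cold 35 mM sodium phosphate, pH 7.4. Incubation 2 h on ice, final sodium phosphate 30 mM, final DMSO 0.5%. Five inhibitor concentrations set after range-finding. Mean ± SEM of 3–5 (DAT, [3H]CFT) or 2–3 (SERT, [3H]citalopram) independent experiments, each in triplicate.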

For experiment [3], the target named is Sodium-dependent dopamine transporter (Rattus norvegicus, UniProt P23977). As to the kind of experiment: Binding affinity at dopamine transporter from rat striatal membrane tissue by [3H]CFT displacement. In kind it is tissue-based, Striatum. The method in brief:
as §1

Chain of Sodium-dependent dopamine transporter (P23977 whole entry): as the sequence (P23977 whole entry, looked up) above
Chain of Sodium-dependent serotonin transporter (P31652 whole entry): as the sequence (P31652 whole entry, looked up) above

As for `c1ccc(CN2CCC(CCOC(c3ccccc3)c3ccccc3)CC2)cc1`, the Selectivity in experiment [1] was 49. The IC50 in experiment [2] was 0.743 µM; in experiment [3], 0.0152 µM.

On to `Fc1ccc(C(OCCC2CCN(CCc3ccccc3)CC2)c2ccc(F)cc2)cc1`, for which the IC50 in experiment [2] was 0.0319 µM. That is a double-digit nanomolar value.

As to `Fc1ccc(C(OCC2CCN(Cc3ccccc3)CC2)c2ccc(F)cc2)cc1`, the Selectivity in experiment [1] is 6. Further, the IC50 was 0.761 µM in experiment [2] and 0.126 µM in experiment [3].

For `c1ccc(CCCN2CCC(COC(c3ccccc3)c3ccccc3)CC2)cc1`, the Selectivity in experiment [1] was determined as 4. Also, the IC50 was 0.058 µM in experiment [2] and 0.0145 µM in experiment [3].

In experiment [2], `c1ccc(CCN2CCC(CCOC(c3ccccc3)c3ccccc3)CC2)cc1` displayed an IC50 of 0.102 µM.

As for `Fc1ccc(C(OCCC2CCN(CCCc3ccccc3)CC2)c2ccc(F)cc2)cc1`, the Selectivity in experiment [1] was 3.3. In addition, the IC50 in experiment [2] was determined as 0.055 µM; in experiment [3] it was 0.0167 µM.

On to `c1ccc(CCCN2CCC(CCOC(c3ccccc3)c3ccccc3)CC2)cc1`, for which the Selectivity in experiment [1] was determined as 20. Further, the half-maximal inhibitory concentration (IC50) was determined as 0.232 µM in experiment [2] and 0.012 µM in experiment [3].

The molecule `Clc1ccc(C(OCCC2CCN(CCc3ccccc3)CC2)c2ccc(Cl)cc2)cc1` displayed a Selectivity in experiment [1] of 3.6. The 50% inhibitory concentration (IC50) in experiment [2] is 0.414 µM; in experiment [3], 0.115 µM.

Molecule `Brc1ccc(C(OCCC2CCN(CCc3ccccc3)CC2)c2ccc(Br)cc2)cc1` came in with a Selectivity in experiment [1] of 1.6. The IC50 in experiment [2] was found to be 0.638 µM; in experiment [3], 0.382 µM.

The molecule `Cc1ccc(C(OCCC2CCN(CCc3ccccc3)CC2)c2ccc(C)cc2)cc1` returned a Selectivity in experiment [1] of 2.8. The IC50 in experiment [2] came to 0.888 µM; in experiment [3] it was 0.311 µM.

For `Fc1ccc(C(OCC2CCN(CCc3ccccc3)CC2)c2ccc(F)cc2)cc1`, the Selectivity in experiment [1] worked out at 17.5. In addition, the figures for the IC50 in experiment [2] and in experiment [3] were 0.237 µM and 0.0135 µM, respectively.

As to `Clc1ccc(C(OCCC2CCN(CCCc3ccccc3)CC2)c2ccc(Cl)cc2)cc1`, in experiment [1], the Selectivity amounted to 3.5. Moreover, the figures for the IC50 in experiment [2] and in experiment [3] were 0.224 µM and 0.065 µM, respectively.

Take `Brc1ccc(C(OCCC2CCN(CCCc3ccccc3)CC2)c2ccc(Br)cc2)cc1`: the Selectivity in experiment [1] stood at 5.2. Also, the IC50 in experiment [2] amounted to 0.835 µM; in experiment [3], 0.159 µM.

`COc1ccc(C(OCCC2CCN(CCCc3ccccc3)CC2)c2ccc(OC)cc2)cc1` came in with a Selectivity in experiment [1] of 1.3. Moreover, the IC50 in experiment [2] came out at 0.34 µM; in experiment [3], 0.255 µM.

Consider `Fc1ccc(C(OCC2CCN(CCCc3ccccc3)CC2)c2ccc(F)cc2)cc1`, for which the Selectivity in experiment [1] stood at 8.6. Besides, the IC50 in experiment [2] turned out to be 0.112 µM; in experiment [3], 0.013 µM.

Consider `Fc1ccc(C(OCCC2CCN(Cc3ccccc3)CC2)c2ccc(F)cc2)cc1`, for which, in experiment [1], the Selectivity stood at 20. Further, the IC50 in experiment [2] came to 0.198 µM; in experiment [3], 0.0097 µM.

As for `c1ccc(CCN2CCC(COC(c3ccccc3)c3ccccc3)CC2)cc1`, in experiment [1], the Selectivity stood at 4.2. The values for the IC50 in experiment [2] and in experiment [3] were 0.456 µM and 0.108 µM, respectively.

In the case of `c1ccc(CN2CCC(COC(c3ccccc3)c3ccccc3)CC2)cc1`, the Selectivity in experiment [1] was 0.7. Further, the results for the IC50 in experiment [2] and in experiment [3] were 0.544 µM and 0.702 µM, respectively.
